Assay results taken from ChEMBL document CHEMBL3108778, “Structure-activity relationships of synthetic cordycepin analogues as experimental therapeutics for African trypanosomiasis” (J Med Chem, 2013).
pIC50, pKi: −log10 of the molar value. One block for each compound: values may come before it. The source made the active and inactive calls. No cut-off for these calls is given here.

Columns and labels:
[1] = Displacement of [2,8-3H]-adenosine from Trypanosoma brucei AT1/P2 expressed in bloodstream stage of Trypanosoma brucei brucei B48
How it was run: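 Bloodstream T. b. brucei B48 clone with endogenous TbAT1 deleted and TbAT1 overexpressed. Cells were incubated 20 s with 0.05 μM [2,8-³H]adenosine plus competitor (typically 10 nM–100 μM). Uptake was stopped with ice-cold 1 mM adenosine and centrifugation through oil. Ki came from competition curves, triplicates on at least three occasions.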

[2] = system: Trypanosoma brucei brucei; assay: Trypanocidal activity against bloodstream stage of Trypanosoma brucei brucei AnTat1.1E after 72 hrs by WST-1 assay; type: functional, organism-based
How it was run: (§1)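 Bloodstream trypanosomes (6000/well) in log phase were treated in IMDM with 10% FCS for 72 h at 37 °C, 5% CO₂. Compounds were 11-step serial dilutions from DMSO stocks, final DMSO at most 0.25%. Controls were DMSO and 10 μM 3′-deoxyadenosine. Where stated, 1.5 μM deoxycoformycin was co-added. Readout was WST-1 for 2 h, A450. EC50 came from variable-slope nonlinear regression.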

Trypanosoma brucei [3] = assay: Trypanocidal activity against Trypanosoma brucei; type: functional, organism-based; how it was run: as §1
[4] = system: Trypanosoma brucei brucei; assay: Trypanocidal activity against bloodstream stage of Trypanosoma brucei brucei AnTat1.1E after 72 hrs by WST-1 assay in presence of adenosine kinase inhibitor ABT702; type: functional, organism-based
Trypanosoma brucei [5] = assay: Trypanocidal activity against bloodstream stage of Trypanosoma brucei after 72 hrs by WST-1 assay in presence of deoxycoformycin; type: functional, organism-based; how it was run: as §1
Trypanosoma brucei [6] = assay: Trypanocidal activity against bloodstream stage of Trypanosoma brucei after 72 hrs by WST-1 assay; type: functional, organism-based; how it was run: as §1
MOLT-4 [7] = assay: Cytotoxicity against human MOLT4 cells assessed as cell viability after 72 hrs by WST-1 assay in presence of deoxycoformycin; type: cell-based; settings: MOLT-4, 72 h
How it was run: (§2)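 MOLT4 (10⁴/well) or L929 (5 × 10³/well) cells were kept in RPMI with 10% FCS and exposed to serial dilutions for 72 h at 37 °C, 5% CO₂. Final DMSO was at most 0.25%. Where stated, 1.5 μM deoxycoformycin was co-added. WST-1 was added for 2 h and A450 read. EC50 came from variable-slope nonlinear fits; triplicate cultures.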

MOLT-4 [8] = assay: Cytotoxicity against human MOLT4 cells assessed as cell viability after 72 hrs by WST-1 assay; type: cell-based; settings: MOLT-4, 72 h; how it was run: as §2
L929 = assay: Cytotoxicity against mouse L929 cells assessed as cell viability after 72 hrs by WST-1 assay; type: cell-based; settings: L929, 72 h; how it was run: as §2
[9] = system: Trypanosoma brucei brucei; assay: Trypanocidal activity against bloodstream stage of Trypanosoma brucei brucei AnTat1.1E infected in C57BL6J (B6) mouse assessed as reduction of parasitemia at 2 mg/kg, ip qd measured after 30 days; type: functional, organism-based; parameters: dose 2 mg/kg
How it was run: (§3)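 Mice were infected ip with T. b. brucei AnTat1.1E and treated ip once daily starting 2 h later. Where stated, 0.2 mg/kg deoxycoformycin was co-given. Vehicle was PBS with 1.25% final DMSO. Parasitemia and weight were recorded every other day, then twice weekly after 30 days. At least six mice per group.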

[10] = system: Trypanosoma brucei brucei; assay: Trypanocidal activity against bloodstream stage of Trypanosoma brucei brucei AnTat1.1E infected in C57BL6J (B6) mouse assessed as reduction of parasitemia at 2 mg/kg, ip qd administered for 3 days measured after 40 days in presence of deoxycoformycin; type: functional, organism-based; parameters: dose 2 mg/kg; how it was run: as §3
[11] = system: Trypanosoma brucei brucei; assay: Trypanocidal activity against bloodstream stage of Trypanosoma brucei brucei AnTat1.1E after 72 hrs by WST-1 assay in presence of deoxycoformycin; type: functional, organism-based; how it was run: as §1
[12] = system: Trypanosoma brucei brucei; assay: Trypanocidal activity against bloodstream stage of Trypanosoma brucei brucei AnTat1.1E infected in C57BL6J (B6) mouse assessed as reduction of parasitemia at 4 mg/kg, ip qd administered for 3 days measured after 40 days in presence of deoxycoformycin; type: functional, organism-based; parameters: dose 4 mg/kg; how it was run: as §3
[13] = system: Trypanosoma brucei brucei; assay: Trypanocidal activity against bloodstream stage of Trypanosoma brucei brucei AnTat1.1E infected in C57BL6J (B6) mouse assessed as reduction of parasitemia at 4 mg/kg, ip qd administered for 10 days measured after 19 to 30 days; type: functional, organism-based; parameters: dose 4 mg/kg; how it was run: as §3
[14] = system: Trypanosoma brucei brucei; assay: Trypanocidal activity against bloodstream stage of Trypanosoma brucei brucei AnTat1.1E infected in C57BL6J (B6) mouse assessed as reduction of parasitemia at 4 mg/kg, ip qd administered for 10 days measured after 18 days; type: functional, organism-based; parameters: dose 4 mg/kg; how it was run: as §3
[15] = system: Trypanosoma brucei brucei; assay: Trypanocidal activity against bloodstream stage of Trypanosoma brucei brucei AnTat1.1E infected in acute C57BL6J (B6) mouse HAT model assessed as day of parasitemia relapse at 5 mg/kg, po qd administered for 5 days in presence of deoxycoformycin; type: functional
[16] = system: Trypanosoma brucei brucei; assay: Trypanocidal activity against bloodstream stage of Trypanosoma brucei brucei AnTat1.1E infected in acute C57BL6J (B6) mouse HAT model assessed as day of parasitemia relapse at 5 mg/kg, po qd administered for 5 days; type: functional
[17] = system: Trypanosoma brucei brucei; assay: Trypanocidal activity against bloodstream stage of Trypanosoma brucei brucei AnTat1.1E infected in acute C57BL6J (B6) mouse HAT model assessed as day of parasitemia relapse at 1 mg/kg, po bid administered for 5 days; type: functional
[18] = Apparent terminal half life in C57BL/6 mouse at 25 mg/kg, ip; type: ADME, organism-based; parameters: dose 25 mg/kg, route intraperitoneal; settings: in vivo, read-out: betat1/2(app) (converted)
[19] = Apparent terminal half life in C57BL/6 mouse at 25 mg/kg, po; type: ADME, organism-based; parameters: dose 25 mg/kg, route oral; settings: in vivo, read-out: betat1/2(app) (converted)
[20] = Apparent initial half life in C57BL/6 mouse at 25 mg/kg, po; type: ADME, organism-based; parameters: dose 25 mg/kg, route oral; settings: in vivo, read-out: alphat1/2(app) (converted)
[21] = Apparent initial half life in C57BL/6 mouse at 25 mg/kg, ip; type: ADME, organism-based; parameters: dose 25 mg/kg, route intraperitoneal; settings: in vivo, read-out: alphat1/2(app) (converted)
[22] = Cmax in C57BL/6 mouse at 25 mg/kg, ip; type: ADME, organism-based; parameters: dose 25 mg/kg, route intraperitoneal; settings: in vivo
[23] = Cmax in C57BL/6 mouse at 25 mg/kg, po; type: ADME, organism-based; parameters: dose 25 mg/kg, route oral; settings: in vivo
[24] = Tmax in C57BL/6 mouse at 25 mg/kg, po and ip; type: ADME, organism-based; parameters: dose 25 mg/kg, route oral; settings: in vivo
[25] = Fraction unbound in human plasma at 10 uM after 4 hrs by equilibrium dialysis method; type: ADME, cell-free
How it was run: (§4)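 Pooled human plasma (four donors) was spiked with 10 μM final compound. It was dialysed against isotonic phosphate buffer pH 7.4 for 4 h at 37 °C by rapid equilibrium dialysis. A separate sealed plasma sample was held 4 h at 37 °C for stability. Samples were methanol-precipitated and quantified by LC-MS/MS.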

[26] = Metabolic stability in CD-1 mouse liver microsomes at 1 uM by LC-MS/MS analysis; type: ADME, Microsome
How it was run: (§5)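 Pooled human or male CD-1 mouse liver microsomes (0.5 mg/mL) were incubated with 1 μM compound in 0.1 M phosphate pH 7.4, started with 1 mM NADPH. Sampling was at 0, 5, 15 and 40 min, quenched with cold acetonitrile containing warfarin internal standard. Analysis was LC-MS/MS on a relative basis; intrinsic clearance by the well-stirred model. Midazolam and dextromethorphan were CYP controls.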

Liver microsome = assay: Metabolic stability in human liver microsomes at 1 uM by LC-MS/MS analysis; type: ADME; how it was run: as §5
[27] = Apparent permeability across basolateral to apical side in human Caco2 cells assessed as compound recovery at 10 uM by LC-MS/MS analysis; type: ADME, cell-based; settings: Caco-2, read-out: Papp
How it was run: (§6)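 Caco-2 monolayers (passage 94–105) were used on day 21 on permeable filters. Transport was run in both directions at pH 7.4 on both sides, 37 °C, 500 rpm stirring. The receiver side was sampled at 15, 30 and 60 min, the donor side at 60 min for mass balance. Mannitol served as integrity marker. LC-MS/MS used a 10–1000 nM external standard curve.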

[28] = Apparent permeability across basolateral to apical side in human Caco2 cells at 10 uM by LC-MS/MS analysis; type: ADME, cell-based; settings: Caco-2; how it was run: as §6
[29] = Apparent permeability across apical to basolateral side in human Caco2 cells assessed as compound recovery at 10 uM by LC-MS/MS analysis; type: ADME, cell-based; settings: Caco-2, read-out: Papp; how it was run: as §6
[30] = Apparent permeability across apical to basolateral side in human Caco2 cells at 10 uM by LC-MS/MS analysis; type: ADME, cell-based; settings: Caco-2; how it was run: as §6
[31] = Metabolic stability in human plasma at 10 uM measured over 4 hrs by LC-MS/MS analysis; type: ADME, cell-free; settings: read-out: Stability; how it was run: as §4
[32] = system: Trypanosoma brucei brucei; assay: Trypanocidal activity against bloodstream stage of Trypanosoma brucei brucei AnTat1.1E infected in acute C57BL6J (B6) mouse HAT model assessed as day of parasitemia relapse at 15 mg/kg, po qd administered for 5 days; type: functional
[33] = system: Trypanosoma brucei brucei; assay: Trypanocidal activity against bloodstream stage of Trypanosoma brucei brucei AnTat1.1E infected in acute C57BL6J (B6) mouse HAT model assessed as reduction of parasitemia at 30 mg/kg, po qd administered for 6 days measured after 90 days; type: functional, organism-based; parameters: dose 30 mg/kg
Caco-2 = assay: Efflux ratio of apparent permeability across basolateral to apical side over apical to basolateral side in human Caco2 cells at 10 uM by LC-MS/MS analysis; settings: caco-2, 10 µM

pKi [1]: 5.59
SMILES: Nc1[nH]c(Cl)nc2ncnc1-2

pKi [1]: 5.40
SMILES: Nc1nc(Cl)nc2c1ncn2[C@@H]1O[C@H](CO)C[C@H]1O
pIC50 ([2]; read-out: IC50): < 4.30

pKi [1]: 6.55
SMILES: Nc1[nH]cnc2ncnc1-2 [ADENINE]

SMILES: Nc1nc(F)nc2c1ncn2[C@@H]1O[C@H](CO)C[C@@H]1O
pIC50 ([2]; read-out: IC50): < 4.00

pKi [1]: 6.05
SMILES: Nc1nc(F)nc2nc[nH]c12
pIC50 ([2]; read-out: IC50): < 4.00

SMILES: Nc1nc(NCCO)nc2c1ncn2[C@@H]1O[C@H](CO)C[C@H]1O
pIC50 ([2]; read-out: IC50): < 4.30

SMILES: Nc1nc(F)nc2c1ncn2[C@@H]1O[C@H](CO)[C@@H](O)[C@H]1O
pKi [1]: 5.57
pIC50 ([2]; read-out: IC50): < 4.00

pKi [1]: 6.74
SMILES: Nc1ncnc2c1ncn2[C@@H]1O[C@H](CO)C[C@H]1O [CORDYCEPIN]
pIC50 (Trypanosoma brucei [3]): 7.49
Activity [4]: inactive
pIC50 (Trypanosoma brucei [5]): 8.92
pIC50 (Trypanosoma brucei [6]): 7.38
pIC50 (MOLT-4 [7]): 7.00
pIC50 (MOLT-4 [8]): ≤ 4.00
pIC50 (L929): 4.54
Activity [9]: inactive
Activity [10]: Active
pIC50 ([2]; read-out: IC50): 7.52

SMILES: OC[C@@H]1C[C@@H](O)[C@H](n2cnc3cncnc32)O1
pIC50 (L929): < 4.00
pIC50 ([2]; read-out: IC50): 5.06

SMILES: OC[C@H]1O[C@@H](n2cnc3cncnc32)[C@H](O)[C@@H]1O [NEBULARINE]
pIC50 (L929): 5.63
pIC50 ([2]; read-out: IC50): 5.94

SMILES: CCCCCCCC(=O)Nc1ncnc2c1ncn2[C@@H]1O[C@H](CO)C[C@H]1O
pIC50 (L929): 4.73
pIC50 [11]: 9.00
Activity [12]: Active
Activity [13]: inactive
Activity [14]: Active
pIC50 ([2]; read-out: IC50(app)): 7.55

SMILES: Nc1ncnc2c1ncn2[C@@H]1O[C@H](CO)[C@@H](O)[C@@H]1O [VIDARABINE]
pIC50 ([2]; read-out: IC50): < 4.00

half-life [18]: 366 min
half-life [19]: 408 min
half-life [20]: 54 min
half-life [21]: 36 min
Cmax [22]: 9.17 µM
Cmax [23]: 4 µM
Tmax [24]: 30 min
fraction unbound at 4 h, 10 µM [25]: 1
Stability [26]: Stable
Stability (Liver microsome): Stable
recovery at 10 µM [27]: 104%
Papp B→A at 10 µM [28]: 1.4 ×10⁻⁶ cm/s
recovery at 10 µM [29]: 102%
Papp A→B at 10 µM [30]: 3 ×10⁻⁶ cm/s
remaining at 4 h, 10 µM [31]: 98%
pKi [1]: 6.02
Ratio (Caco-2): 0.5
SMILES: Nc1nc(F)nc2c1ncn2[C@@H]1O[C@H](CO)C[C@H]1O
Time [15]: 5 days
Time [16]: 7 days
Time [17]: 2 days
Activity [4]: inactive
pIC50 (Trypanosoma brucei [5]): 6.77
pIC50 (Trypanosoma brucei [6]): 6.75
pIC50 (MOLT-4 [7]): 5.67
pIC50 (MOLT-4 [8]): 5.61
Time [32]: 7 days
Activity [33]: Active
pIC50 ([2]; read-out: IC50): 6.77

pKi [1]: 5.02
SMILES: Nc1nc(Cl)nc2c1ncn2[C@@H]1O[C@H](CO)[C@@H](O)[C@H]1O

SMILES: Nc1ncnc2c1ncn2[C@@H]1O[C@H](CO)[C@H]2O[C@H]21
pIC50 ([2]; read-out: IC50): < 4.00
